# SENP8 block-1: human SENP8 protease inhibitors, primary screen, biochemical, fluorescence, Nedd8 protein substrate, uHTS. recombinant SENP8. 360,000 tested, 0.64% active. AID 602440, 2012. inhibition, % at 20 µM. Sentrin-specific protease 8 (Homo sapiens), Q96LD8; in the data active = inhibition mostly above about 40%, no sharp cut-off; inactive = mostly below about 27%
# Target sequence (Q96LD8 whole entry, looked up): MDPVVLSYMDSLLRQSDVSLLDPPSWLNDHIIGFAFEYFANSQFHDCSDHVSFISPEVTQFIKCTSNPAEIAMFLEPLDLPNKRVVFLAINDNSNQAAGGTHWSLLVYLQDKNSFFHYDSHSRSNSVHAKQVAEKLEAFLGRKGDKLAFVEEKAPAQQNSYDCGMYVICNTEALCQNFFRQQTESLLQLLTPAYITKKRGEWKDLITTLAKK
# SENP1 inh: human SENP1 catalytic domain inhibitors, primary screen, biochemical, FRET, uHTS. recombinant SENP1 catalytic domain, CyPet-SUMO1-YPet FRET cleavage. inhibition, % at 10 µM. 360,000 tested, 0.21% active. AID 624204, 2012;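 active = inhibition at least 30% at 10 µM, raw YFP signal under a set limit, fluorescence ratio 0.5 to 1.5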
# Target sequence (Q9P0U3 419-644 limits assumed): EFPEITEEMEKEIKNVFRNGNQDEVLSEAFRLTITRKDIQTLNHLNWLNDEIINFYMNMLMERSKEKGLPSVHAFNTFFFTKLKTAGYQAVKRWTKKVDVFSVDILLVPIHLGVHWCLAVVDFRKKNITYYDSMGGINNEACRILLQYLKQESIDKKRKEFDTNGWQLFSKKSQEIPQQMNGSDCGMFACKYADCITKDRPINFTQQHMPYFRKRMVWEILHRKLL
#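 system = hSENP1 catalytic domain, recombinant | reagent = SFCypet-SUMO1-SFYpet substrate at 25 nM | doses = one dose per compound, 10 µM, 0.5% DMSO | incubation = enzyme reaction for 50 min at room temperature, dark | measured by = FRET, CFP and YFP emission | controls = no-enzyme low, enzyme-DMSO high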
# SENP6 block: SENP6 protease inhibitors, primary screen, biochemical, luminescence, uHTS. Sentrin-specific protease 6 (Homo sapiens), Q9GZR1. AID 2599, 2010. 330,000 tested, 1.8% active. inhibition, % at 10 µM. Recombinant SENP6 catalytic domain, aminoluciferin luminescence;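 active = inhibition above about 50% at the single tested dose, limit read from the data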
# SENP7 block: SENP7 protease inhibitors, primary screen, biochemical, luminescence, uHTS; recombinant SENP7, Z-RLRGG-aminoluciferin luminescence, 40 min; 330,000 tested, 1.5% active; inhibition, % at 5 µM; AID 434973, 2010;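 active = inhibition above about 50% at the single test dose, limit read from the data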
# SENP8 block-2: SENP8 protease inhibitors, primary screen, biochemical, luminescence | Sentrin-specific protease 8 (Homo sapiens), Q96LD8 | purified SENP8, Z-RLRGG-aminoluciferin cleavage | inhibition, % at 10 µM | 330,000 tested, 1.2% active | AID 2540, 2010; in the data active = inhibition above about 50%
# Platelet DG rel: inhibitors of platelet dense granule secretion, primary screen, cell-based, MLPCN, human platelets. human platelet-rich plasma, SFLLRN dense granule ATP release, luminescence. inhibition, %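 (compounds screened at 7.5 µM in platelet-rich plasma)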. 300,000 tested, 0.22% active. AID 1663, 2009;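 active = mean replicate score, as percent of positive control, at or above 50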
# SENP8 confirm: SENP8 protease inhibitors, retest, confirmation, biochemical, luminescence, single concentration. shares compounds with SENP7 block. Recombinant SENP8, Z-RLRGG-aminoluciferin luminescence, 60 min. inhibition, % at 12.5 µM. 6,200 tested, 40% active. AID 488912, 2010;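 active = mean inhibition across replicates above about 50%, limit read from the data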
# SENP6 confirm: SENP6 protease inhibitors, confirmation, biochemical, luminescence, single concentration; AID 488915, 2010; inhibition, % at 12.5 µM; shares compounds with SENP7 block; 6,200 tested, 58% active; recombinant SENP6, Z-RLRGG-aminoluciferin luminescence
# SENP7 conf: SENP7 protease inhibitors, retest, confirmation, biochemical, luminescence, single concentration. shares compounds with SENP7 block. recombinant SENP7, Z-RLRGG-aminoluciferin luminescence, 40 min. inhibition, % at 12.5 µM. 6,200 tested, 69% active
# Casp3 select: caspase-3 protease inhibitors, confirmation, selectivity assay for SENP inhibitor project, biochemical, single concentration; shares compounds with SENP7 block; purified caspase-3, Z-DEVD-aminoluciferin luminescence, 60 min; inhibition, % at 12.5 µM; 6,200 tested, 60% active;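 active = mean inhibition above about 50%, limit read from the data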
# SENP luc ctr: interferes with luciferase luminescence in SENP counter-screen; shares compounds with SENP7 block; Pre-incubated SENP8/Z-RLRGG-aminoluciferin, luciferase luminescence interference; inhibition, % at 12.5 µM; 6,200 tested, 39% active; AID 488919;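 active = mean inhibition above about 50% when retested at one dose, limit read from the data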
# Numbers stand for hits; i = inactive; nt = not tested or not shown. Rows were chosen to be rich in hits. Some 2.6% of all compounds tested hit in one or more screens of this group.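 The calls were made as follows, unless noted: active = mean inhibition above about 50% in the one-dose retest (limit read from the data); inactive = the rest.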
SMILES,SENP8 block-1,SENP1 inh,SENP6 block,SENP7 block,SENP8 block-2,Platelet DG rel,SENP8 confirm,SENP6 confirm,SENP7 conf,Casp3 select,SENP luc ctr
O=C(Nc1ccc(N2CCCC2=O)cc1)c1cccc(F)c1,i,i,81,89,72,i,i,i,62,70,i
O=C(O)c1cc(S(=O)(=O)Nc2ccc3oc(=O)sc3c2)ccc1O,nt,nt,i,i,i,i,nt,nt,nt,nt,nt
COc1ccc(/C=N/Nc2cc(N3CCCC3)nc(N3CCCC3)n2)cc1,i,i,52,i,i,i,i,51,i,i,i
CC(=O)Nc1ccc(S(=O)(=O)n2cnc3cc(C)c(C)cc32)cc1,i,i,i,i,i,i,nt,nt,nt,nt,nt
Nc1ccc(-c2nc3ccccc3o2)cc1,i,i,60.5,67.0,55.2,i,70.1,65.4,89.7,70.1,70.7
c1ccc(-c2cn3nc(-c4ccccc4)c(-c4ccccc4)nc3n2)cc1,i,i,i,i,i,i,nt,nt,nt,nt,nt
O=C(NN1C(=O)C2C3C=CC(C3)C2C1=O)c1ccccc1 (stereo not given),i,i,i,i,i,i,nt,nt,nt,nt,nt
COc1ncccc1-c1nnn(-c2ccccc2)n1,i,i,84,87,81,i,85,88,98,91,84
c1ccc(-c2ccc(-n3ccnc3)cc2)cc1,i,i,53.3,i,i,i,i,i,72.3,56.4,63.0
C[C@H]1COC(=O)[C@H](CC(=O)OC(C)(C)C)C/C=C\C[C@@H](CC(=O)N(CCO)Cc2ccccc2)C(=O)N1,i,i,i,i,i,nt,nt,nt,nt,nt,nt
CC(=O)N1CCN(c2ccc(NC(=S)NC(=O)/C=C/c3ccccc3)cc2)CC1,nt,nt,i,i,i,i,nt,nt,nt,nt,nt
Cc1cccc(/C=N\Nc2cn[nH]c(=O)c2Cl)c1,i,i,76.5,71.4,54.8,i,71.4,67.3,88.2,76.3,i
O=C1c2ccccc2NC(c2cnc3ccccc3n2)N1O (stereo not given),i,i,71.7,i,i,i,i,i,i,i,i
CCCOc1ccc(-c2nc(-c3ccc([N+](=O)[O-])cc3)cs2)cc1,i,i,i,i,i,i,nt,nt,nt,nt,nt
Cc1cc2nc(-c3ccc(SCc4ccc(C#N)cc4)nc3)[nH]c2cc1C,i,i,i,i,i,i,nt,nt,nt,nt,nt
O=C1/C(=C\c2ccc(O)cc2)SC(=S)N1Cc1ccccc1,i,i,72,i,78,i,60,82,84,i,i
O=C(NCc1ccc2c(c1)OCO2)c1ccccn1,i,i,i,i,i,i,nt,nt,nt,nt,nt
CCC(C(=O)NCc1ccccc1)n1c(-c2cccs2)nc2ccccc21 (stereo not given),i,i,nt,nt,nt,nt,nt,nt,nt,nt,nt
CCN1CCN(C(=O)CCc2nnc(CCc3ccc(OC)cc3)o2)[C@@H](C)C1=O,i,i,i,i,i,i,nt,nt,nt,nt,nt
CC1/C(=N/O)CC(c2ccccc2)NC1c1ccccc1 (stereo not given),i,i,i,88.8,i,i,i,i,i,i,i
Cc1cccn2cc(-c3ccccc3)nc12,i,i,74,69,53,i,i,71,93,85,70

# Bioassay records: PubChem BioAssay, several laboratories
